Apaf1 activ: activates human Apaf-1 apoptosome; O14727; activity change, negative = activation, % at 20 µM; 330,000 compounds, 0.31% hits; Apaf-1 apoptosome caspase-3 activation, DEVD-Rh110 fluorescence; hits give low values;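 active means activity change at or below -40% at 20 µM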
Target sequence (O14727 whole entry, looked up): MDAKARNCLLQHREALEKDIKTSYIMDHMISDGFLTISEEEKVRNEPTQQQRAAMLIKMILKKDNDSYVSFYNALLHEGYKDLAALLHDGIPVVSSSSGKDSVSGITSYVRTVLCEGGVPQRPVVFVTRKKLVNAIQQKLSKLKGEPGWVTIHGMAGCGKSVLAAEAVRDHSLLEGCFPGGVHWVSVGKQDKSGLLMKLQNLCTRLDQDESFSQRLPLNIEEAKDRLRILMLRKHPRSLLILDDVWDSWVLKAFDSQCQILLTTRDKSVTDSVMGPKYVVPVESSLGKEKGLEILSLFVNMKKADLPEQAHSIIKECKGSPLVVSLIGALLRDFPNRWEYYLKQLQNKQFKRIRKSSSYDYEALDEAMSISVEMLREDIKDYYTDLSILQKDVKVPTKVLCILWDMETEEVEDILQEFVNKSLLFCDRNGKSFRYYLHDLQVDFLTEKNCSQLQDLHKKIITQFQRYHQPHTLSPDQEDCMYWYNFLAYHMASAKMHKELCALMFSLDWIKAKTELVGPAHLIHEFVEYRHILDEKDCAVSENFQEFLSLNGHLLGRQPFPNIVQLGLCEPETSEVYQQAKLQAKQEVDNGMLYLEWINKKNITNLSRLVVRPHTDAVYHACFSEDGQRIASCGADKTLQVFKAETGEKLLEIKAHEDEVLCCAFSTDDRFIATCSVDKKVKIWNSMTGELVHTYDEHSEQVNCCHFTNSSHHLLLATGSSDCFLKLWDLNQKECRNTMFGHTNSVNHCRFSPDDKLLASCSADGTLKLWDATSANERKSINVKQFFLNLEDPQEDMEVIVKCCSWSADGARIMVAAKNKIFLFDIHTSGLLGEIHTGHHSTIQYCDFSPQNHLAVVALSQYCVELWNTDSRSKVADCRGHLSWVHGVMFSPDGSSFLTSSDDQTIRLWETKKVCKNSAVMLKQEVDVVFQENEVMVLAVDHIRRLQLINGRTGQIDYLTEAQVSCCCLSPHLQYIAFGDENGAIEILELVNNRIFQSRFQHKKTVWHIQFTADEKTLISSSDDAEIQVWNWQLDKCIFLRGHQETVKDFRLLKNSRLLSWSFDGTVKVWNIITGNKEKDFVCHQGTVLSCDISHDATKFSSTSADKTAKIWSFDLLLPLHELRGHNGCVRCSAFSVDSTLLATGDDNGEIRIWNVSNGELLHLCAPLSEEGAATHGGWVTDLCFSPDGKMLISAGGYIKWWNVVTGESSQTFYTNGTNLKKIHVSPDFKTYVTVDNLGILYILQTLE
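Assay system – biochemical Apaf-1 apoptosome reconstitution · Medium – 20 mM HEPES buffer, pH 7.5, containing CHAPS and BSA · Incubation – 30 min preincubation, 50 min reaction, room temperature · Measured by – Caspase-3-released Rh110 fluorescence, 540 nm emission, 480 nm excitation · Read-out – Caspase-3 cleavage activity downstream of Apaf-1 activation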
Rh110 interf act: Rh110 signal interference in Apaf-1 activator counter-screen; shares compounds with Apaf1 activ; Rh110 fluorescence interference, quenched caspase reaction, Ex480/Em540; fluorescence interference (activity change), % at 20 µM, hits read low; 980 tested, under 10 active; AID 504616;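 active means mean activity change at or below -40% when tested at 20 µM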
Apaf-1 act conf: confirmation of human Apaf-1 activators. AID 504617. shares compounds with Apaf1 activ. activity change, negative = activation, % at 20 µM. 980 compounds, 5% hits. reconstituted apoptosome caspase-3 activity, DEVD-Rh110 fluorescence; hits give low values;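 active means mean activity change at or below -40%, meaning activation of 40% or more, at 20 µM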
Fluor interf act: shows fluorescence interference in the Apaf-1 activator assay format. shares compounds with Apaf1 activ. fluorescence interference counterscreen. EC50, µM. 55 tested, under 10 active. AID 588592; call rule not given here
* hit, by the source's call; . = no result given. A selection follows.

SMILES	Apaf1 activ	Rh110 interf act	Apaf-1 act conf	others
CC(=O)[C@]1(O)Cc2c(O)c3c(c(O)c2[C@@H](O[C@H]2C[C@H](N)[C@H](O)[C@H](C)O2)C1)C(=O)c1ccccc1C3=O	46.6	.	.
CCCC(CCC)C(=O)O	-6.2	.	.
CCCCCCCCCCOC(=O)Cn1c(COc2ccccc2C)[n+](C)c2ccccc21	80.8	.	.
CCN(CC(=O)Nc1ccc(NC(C)=O)cc1)C(=O)c1ccccc1Sc1ccccc1C#N	55.7	.	.
CC1(C)Cc2cccc(OCC(=O)N3CCN(c4cccc(C(F)(F)F)c4)CC3)c2O1	44.6	.	.
CC(=O)c1ccc(NC(=O)c2cnsn2)cc1	-409.7*	5.2	11.9
O=C1/C(=N\S(=O)(=O)c2cccs2)C([n+]2ccc(CCCc3ccccc3)cc2)=C([O-])c2ccccc21	45.6	.	.
COc1ccc(CC2S/C(=N/N=C/c3ccccc3O)NC2=O)cc1 (stereo not drawn)	-523.6*	14.4	22.6
O=C(Nc1ccc2ccccc2n1)Nc1cccs1	-58.3*	-1.4	13.7
Clc1ccc(CSc2nnc3ccccn23)c(Cl)c1	-40.1*	7.4	15.2
CN(C)c1ccnc2c[cH-]cc12.[Fe].c1ccc(-[c-]2[c-](-c3ccccc3)[c-](-c3ccccc3)[c-](-c3ccccc3)[c-]2-c2ccccc2)cc1 (stereo not drawn)	47.2	.	.
COc1ccc(CN2C(=O)Cc3c2nc(N)c2c(N)nc(N4CCCCC4)c(C#N)c32)cc1	51.1	.	.
Cc1cc(C)c(S(=O)(=O)NCc2ccc3c(c2)cc(C)n3C)c(C)c1	44.0	.	.
Cc1cc(-c2ccccc2C(=O)NC2CCCCC2)on1	-148.5*	9.3	7.6
COC(=O)c1[nH]c2cc(C)ccc2c1NC(=O)CN1CCc2cc(OC)c(OC)cc2C1	-175.9*	-1.6	12.1
O=c1cc(-c2cccc([N+](=O)[O-])c2)[nH][nH]1	67.8	.	.
C#CCOCCOCCOCCNc1nc(N2CCN(C(=O)[C@H](CCCCN)n3cc([C@@H](N)[C@H](C)CC)nn3)CC2)nc(N2CCN(C(=O)[C@H](CCCCN)n3cc([C@@H](N)CC(N)=O)nn3)CC2)n1	44.1	.	.
Oc1ccccc1/C=N/Nc1cc(N2CCCC2)nc(N2CCCC2)n1	97.7	.	.
CN(CC(=O)Nc1cccc(F)c1)C(=O)c1sc2ccccc2c1Cl	57.1	.	.
CN(C)CCCN(C(=O)c1ccc(S(=O)(=O)N2CCCC2)cc1)c1nc2ccc(Br)cc2s1	53.3	.	.
COc1ccc(CNC(=O)c2c(N)n(CCCN3CCOCC3)c3nc4ccccc4nc23)cc1	87.3	.	.
C#CCOCCOCCOCCNc1nc(N2CCN(C(=O)CCCCCCCCCCNC(=O)Cn3cc(CCCCCN)nn3)CC2)nc(N2CCN(C(=O)CCCCCCCCCCNC(=O)[C@H](CO)n3cc(CCCCCN)nn3)CC2)n1	62.9	.	.
CC1(c2ccccc2)NC(=O)N(NC(=O)CSc2n[nH]c(N)n2)C1=O (stereo not drawn)	-278.9*	1.4	2.2
Cn1c(C(=O)NCCN2CCCCCC2)cc2c(=O)n(C)c3ccccc3c21	43.0	.	.
COc1ccc(/C=C/C(=O)Nc2cc(C)nn2-c2nc3ccccc3[nH]2)cc1	-56.2*	11.4	14.5
SMILES	Apaf1 activ	Rh110 interf act	Apaf-1 act conf	others
CC(C)CCOc1ccc(C(CC(N)=O)C(=O)O)cc1 (stereo not drawn)	-41.3*	12.9	14.8
Cc1ccc(C)c(-n2ccnc2SCC(=O)O)c1	-464.7*	-10.9	8.3
CC(Cc1c[nH]c2ccccc12)C(=O)O (stereo not drawn)	-350.9*	8.0	-119.6*	Fluor interf act=>100
CCOc1cccc2sc(N(CCCN(C)C)C(=O)c3ccc(S(=O)(=O)N4CCc5ccccc5C4)cc3)nc12	61.7	.	.
Cc1cccc(NC(=O)CCNS(=O)(=O)c2cccc3nonc23)c1	-68.2*	-3.6	7.5
O=C(Nc1ccc(OC(F)F)c(Cl)c1)[C@@H]1CCCN1C(=O)c1cccs1	92.3	.	.
O=C(Cc1cc(=O)[nH][nH]1)N/N=C/C(Cl)=C/c1ccccc1	49.1	.	.
CCOc1ccc(C(=O)/C=C/Nc2ccc(S(=O)(=O)N=C(N)N)cc2)cc1	-159.8*	0.9	-74.0*	Fluor interf act=>100
COc1ccccc1-c1nc2n(n1)C(c1cccs1)C(C(=O)Nc1cccnc1)=C(C)N2 (stereo not drawn)	-244.2*	-4.6	13.0
CCc1ccc(Nc2n[n+](-c3ccccc3)c(-c3c(Cl)cccc3Cl)s2)cc1	43.6	.	.
Clc1ccccc1-c1nn2c(-c3ccncc3)nnc2s1	46.7	.	.
CC(=O)O[C@]1(C(C)=O)CC[C@H]2[C@@H]3C[C@H](C)C4=CC(=O)CC[C@]4(C)[C@H]3CC[C@@]21C	17.8	.	.
CC1CN(Cc2c(O)ccc3c2oc(=O)c2ccccc23)CC(C)O1 (stereo not drawn)	44.3	.	.
CC(=O)c1cccc(NC(=S)Nc2cccc3ccccc23)c1	81.4	.	.
C[C@]12C=CC(=O)C=C1CC[C@@H]1C2=CC[C@]2(C)[C@@H](C(=O)CN3CCN(c4cc(N5CCCC5)nc(N5CCCC5)n4)CC3)CC[C@@H]12	86.7	.	.
Cc1ccc(NC2=C(NC(=O)c3ccccc3)C(=O)c3ccccc3C2=O)cc1Cl	67.3	.	.
COc1ccc(CC(=O)N(C)CC(=O)Nc2ccccc2C(F)(F)F)cc1S(=O)(=O)N1CCOCC1	46.4	.	.
O=C(c1ccc(Cn2c(=O)[nH]c3ccccc3c2=O)cc1)N1CCN(c2ccc(Cl)cc2)CC1	41.4	.	.
Cn1c(=O)c2[nH]c(=O)cnc2n(C)c1=S	56.3	.	.
CC[C@@H](C)[C@@H]1CN([C@@H](CN2CCC[C@H]2CN2C(N)=NC[C@@H]2Cc2ccccc2)C(C)C)C(=N)N1CCCC1CCCC1	63.1	.	.
Cc1nn(CCc2nn[nH]n2)c2nc(-c3ccc(C4CCCCC4)cc3)cc(C(F)(F)F)c12	59.7	.	.
Cc1cccc(NC(=O)CCN2CCC(C)CC2)c1	-54.1*	2.3	0.7
O=C1C(C2=C(O)c3ccccc3C2=O)=Nc2ccccc21	65.8	.	.
CCSc1ccc2c(c1)N(CCCN1CCN(C)CC1)c1ccccc1S2	56.8	.	.
CCOc1ccc2[nH]c(=O)c(CN(CC3CCCN3CC)C(=O)NCc3ccccc3)cc2c1 (stereo not drawn)	-137.0*	0.3	8.7
SMILES	Apaf1 activ	Rh110 interf act	Apaf-1 act conf	others
O=C1/C(=C/c2ccccn2)SC(=S)N1c1ccc(O)cc1	-47.2*	-1.2	-10.2
COC(=O)C1=C(C)NC(C)=C(C(=O)OC(C)C)C1c1cccc2nonc12 (stereo not drawn)	-207.2*	1.0	7.5
CCN(CCO)c1ccc(NC(=S)Nc2cccc(S(=O)(=O)N(C)C)c2)cc1	42.9	.	.
CC(C)(C)OC(=O)[C@H](CCCCN)NC(=O)c1[nH]cnc1C(=O)N[C@@H](Cc1ccccc1)C(=O)OCc1ccccc1	64.5	.	.
N=c1n(CC(=O)c2ccc(Br)s2)c2ccccc2n1Cc1ccccc1	42.4	.	.
Cc1cc2occ(CC(=O)NC3CCCc4ccccc43)c2cc1C (stereo not drawn)	-163.8*	-2.5	17.0
COC(=O)c1ccccc1NC1=C/C(=N\S(=O)(=O)c2ccc(C(=O)O)cc2)c2ccccc2C1=O	95.2	.	.
COc1cc(NCc2ccccc2)c2ncn(Cc3ccccc3)c2c1	49.5	.	.
COc1ccc(CCNc2nc(-c3ccc(F)cc3)c(CC(=O)O)s2)cc1OC	-161.6*	10.3	19.1
CN(C)C=Nc1c(Br)cc(Br)c2nonc12	42.9	.	.
COc1ccc(C2CC(c3ccc(OC)cc3)n3nc(NC(=O)c4ccco4)nc3N2)cc1 (stereo not drawn)	-329.7*	-8.5	15.3
Cc1cc(F)c(F)c(C(=O)N2CCCCC2C)c1Cl (stereo not drawn)	-115.7*	4.4	17.7

Screens from PubChem BioAssay.
